Laboratory results reported in ChEMBL document CHEMBL1125226, “Antineoplastic activity of didemnin congeners: nordidemnin and modified chain analogues” (1991).

What was measured:
Type in all cases: functional, Mus musculus
L1210 [1] = assay: Antitumor activity against L1210 Lymphoid Leukemia from CDF1 female mice evaluated as the number of survivors on day 5 at a dose of 0.25 mg/kg/day
How it was run: (§1)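 L1210 leukemia, 10⁵ cells ip on day 0 into CDF1 female mice (BALB/c ♀ × DBA/2 ♂). Drug in 2% methanol given ip on days 1, 5 and 9, 10 mice per group. Survivors and body weight recorded on days 1 and 5, with toxicity as survivors on day 5. Deaths followed for 30 days. T/C = treated/control median survival time, significant at ≥125%.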

B16 [2] = assay: Antitumor activity against B16 melanoma from B6 D2 F1 female mice evaluated as Median survival time of treated mice at a dose of 0.06 mg/kg/day
How it was run: (§2)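 B6D2F1 female mice (C57BL/6 ♀ × DBA/2 ♂) implanted ip on day 0 with 0.5 mL of B16 tumor suspension (1 g homogenized in 9 mL 0.9% saline). Dosing ip on days 1, 5 and 9. Day-5 survivors give toxicity. Median survival of treated vs control mice gives T/C%, with ≥125% significant.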

B16 [3] = assay: Antitumor activity against B16 melanoma from B6 D2 F1 female mice evaluated as average weight change of animals between day 1 and day 5 after tumor implementation at a dose of 0.06 mg/kg/day
How it was run: (§3)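 B16 melanoma in B6D2F1 female mice: 0.5 mL of tumor homogenate (1 g in 9 mL 0.9% saline) was given ip on day 0. Ip dosing was on days 1, 5 and 9. The readout was the average body weight change between day 1 and day 5 after tumor implantation.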

P388 [4] = assay: Antitumor activity against P388 Leukemia from CDF1 female mice evaluated as the number of survivors on day 5 at a dose of 0.75 mg/kg/day
How it was run: (§4)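 CDF1 female mice (BALB/c × DBA/2) inoculated ip with 10⁶ P388 cells on day 0. Drug given ip in 2% methanol on days 1, 5 and 9. Ten mice per dose group, with a larger control group. Body weight and survival were recorded on days 1 and 5, with toxicity taken as survivors on day 5. Mortality was followed for 30 days to give median survival time.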

B16 [5] = assay: Antitumor activity against B16 melanoma from B6 D2 F1 female mice(T/C) was evaluated from the median survival time of treated mice (T) over that of control mice (C) at a dose of 0.25 mg/kg/day; how it was run: as §2
B16 [6] = assay: Antitumor activity against B16 melanoma from B6 D2 F1 female mice as Median survival time of treated mice at a dose of 0.50 mg/kg/day (repeated ip injections, day 1-9); conditions: route intraperitoneal
How it was run: (§5)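 B16 melanoma homogenate (1 g tumor in 9 mL 0.9% saline), 0.5 mL implanted ip on day 0 in B6D2F1 female mice (C57BL/6 ♀ × DBA/2 ♂). Treatment ip once daily from day 1 to day 9. Toxicity scored as survivors on day 5. Median survival recorded and T/C computed as treated/control median survival, ≥125% significant.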

B16 [7] = assay: Antitumor activity against B16 melanoma from B6 D2 F1 female mice evaluated as average weight change of animals between day 1 and day 5 after tumor implementation at a dose of 0.03 mg/kg/day; how it was run: as §3
B16 [8] = assay: Antitumor activity against B16 melanoma from B6 D2 F1 female mice as Median survival time of treated mice at a dose of 0.25 mg/kg/day (repeated ip injections, day 1-9); conditions: route intraperitoneal; how it was run: as §5
P388 [9] = assay: Antitumor activity against P388 Leukemia from CDF1 female mice evaluated as Median survival time of treated mice at a dose of 0.03 mg/kg/day
How it was run: (§6)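 CDF1 female mice (BALB/c ♀ × DBA/2 ♂) given 10⁶ P388 cells ip on day 0. Drug in 2% methanol given ip on days 1, 5 and 9, 10 mice per group and more controls. Toxicity is survivors on day 5, with weight change between days 1 and 5. Mortality followed 30 days. T/C% is treated over control median survival (NCI method), significant at ≥125%.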

B16 [10] = assay: Antitumor activity against B16 melanoma from B6 D2 F1 female mice(T/C) as median survival time of treated mice (T) over that of control mice (C) at a dose of 0.06 mg/kg/day (repeated ip injections, day 1-9); conditions: route intraperitoneal; how it was run: as §5
B16 [11] = assay: Antitumor activity against B16 melanoma from B6 D2 F1 female mice(T/C) as median survival time of treated mice (T) over that of control mice (C) at a dose of 0.25 mg/kg/day (repeated ip injections, day 1-9); conditions: route intraperitoneal; how it was run: as §5
P388 [12] = assay: Antitumor activity against P388 Leukemia from CDF1 female mice evaluated as the number of survivors on day 5 at a dose of 0.50 mg/kg/day; how it was run: as §4
B16 [13] = assay: Antitumor activity against B16 melanoma from B6 D2 F1 female mice as average weight change of animals between day 1 and day 5 after tumor implementation at a dose of 0.50 mg/kg/day (repeated ip injections, day 1-9); conditions: route intraperitoneal
How it was run: (§7)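 B6D2F1 female mice (C57BL/6 × DBA/2) were implanted ip on day 0 with 0.5 mL of B16 suspension (1 g tumor homogenized in 9 mL 0.9% saline). Ip treatment was given once daily, day 1 to day 9. Body weight was recorded on days 1 and 5 after implantation, and the mean change per group was reported.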

P388 [14] = assay: Average weight change of animals between day 1 and day 5 after tumor implementation at a dose of 0.25 mg/kg/day
How it was run: (§8)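 P388 leukemia: CDF1 female mice were inoculated ip with 10⁶ cells on day 0. Treatment in 2% methanol was given ip on days 1, 5 and 9, with 10 mice per group and a larger control group. Body weight was recorded on days 1 and 5 post-implant, and the average change was reported.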

P388 [15] = assay: Antitumor activity against P388 Leukemia from CDF1 female mice evaluated as Median survival time of treated mice at a dose of 0.06 mg/kg/day; how it was run: as §6
P388 [16] = assay: Average weight change of animals between day 1 and day 5 after tumor implementation at a dose of 0.75 mg/kg/day; how it was run: as §8
B16 [17] = assay: Antitumor activity against B16 melanoma from B6 D2 F1 female mice(T/C) was evaluated from the median survival time of treated mice (T) over that of control mice (C) at a dose of 0.06 mg/kg/day; how it was run: as §2
P388 [18] = assay: Antitumor activity against P388 Leukemia from CDF1 female mice evaluated as Median survival time of treated mice at a dose of 0.50 mg/kg/day; how it was run: as §4
B16 [19] = assay: Antitumor activity against B16 melanoma from B6 D2 F1 female mice as average weight change of animals between day 1 and day 5 after tumor implementation at a dose of 0.03 mg/kg/day (repeated ip injections, day 1-9); conditions: route intraperitoneal; how it was run: as §7
L1210 [20] = assay: Antitumor activity against L1210 Lymphoid Leukemia from CDF1 female mice as average weight change of animals between day 1 and day 5 after tumor implementation at a dose of 0.50 mg/kg/day
How it was run: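 CDF1 female mice (BALB/c × DBA/2) received 10⁵ L1210 cells ip on day 0. Drug was dissolved in 2% methanol and given ip on days 1, 5 and 9, to 10 mice per group. Weights were taken on days 1 and 5, and the mean change was reported.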

L1210 [21] = assay: Antitumor activity against L1210 Lymphoid Leukemia from CDF1 female mice (T/C) as median survival time of treated mice (T) over that of control mice (C) at a dose of 1.0 mg/kg/day; how it was run: as §1
B16 [22] = assay: Antitumor activity against B16 melanoma from B6 D2 F1 female mice evaluated as the number of survivors on day 5 at a dose of 0.03 mg/kg/day; how it was run: as §2

COc1ccc(C[C@H]2C(=O)O[C@H](C)[C@H](NC(=O)[C@@H](CC(C)C)N(C)C(=O)C3CCCN3C(=O)[C@@H](C)O)C(=O)NC(C(C)C)[C@H](O)CC(=O)O[C@@H](C(C)C)C(=O)[C@H](C)C(=O)N[C@@H](CC(C)C)C(=O)N3CCC[C@H]3C(=O)N2C)cc1 (some centres not stated) [NORDIDEMNIN]
Toxicity (L1210 [1]): 1 | median survival time, days (B16 [2]): 22 | Body weight change (B16 [3]): 0 g | Toxicity (P388 [4]): 1 | T/C (B16 [5]): 142% | median survival time, days (B16 [6]): 9.9 | Body weight change (B16 [7]): 0 g | median survival time, days (B16 [8]): 29.8 | median survival time, days (P388 [9]): 12.4 | T/C (B16 [10]): 146% | T/C (B16 [11]): 157% | Toxicity (P388 [12]): 1 | Body weight change (B16 [13]): -2.3 g | Body weight change (P388 [14]): -0.7 g | median survival time, days (P388 [15]): 13.6 | Body weight change (P388 [16]): -1.7 g | T/C (B16 [17]): 116% | median survival time, days (P388 [18]): 17.9 | Body weight change (B16 [19]): -0.1 g | Body weight change (L1210 [20]): -0.9 g | T/C (L1210 [21]): 123% | Toxicity (B16 [22]): 1
